The source made the active and inactive calls. The rule behind the calls is not given here.
Tests used:
[1] = Brain to plasma partition coefficient, Kp of the compound in C57BL/6 mouse at 10 mg/kg, ip measured after 60 mins by LC-MS/MS analysis; type: ADME, organism-based; conditions: brain and plasma
Summary of the method: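 Mice given 10 mg/kg IP; time course out to 6 h with nonserial sampling of plasma and brain at each time point; Kp from brain/plasma levels.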

[2] = target: T1, Metabotropic glutamate receptor 5 (Rattus norvegicus, UniProt P31424); experiment: Positive allosteric modulation of rat mGlu5 receptor expressed in HEK cells assessed as increase in glutamate-induced calcium flux incubated for 142 secs followed by glutamate addition measured after 120 secs by Fluo4-AM dye based fluorescence assay; type: functional, cell-based
[3] = target: Adenosine receptor A3 (Homo sapiens) (UniProt P0DMS8); experiment: Displacement of [125I] AB-MECA from full length human recombinant A3 receptor expressed in CHOK1 cell membranes at 10 uM after 60 mins by scintillation counting method relative to control
Summary of the method: (§1)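 Single-concentration screen at 10 μM in an outsourced profiling panel of 68 GPCRs, ion channels and transporters. Activity read out as percent inhibition of specific radioligand binding.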

[4] = target: Alpha-1A adrenergic receptor (Rattus norvegicus) (UniProt P43140); experiment: Displacement of [3H] prazosin from Wistar rat alpha1a receptor at 10 uM measured after 60 mins by scintillation counting method relative to control; summary of the method: as §1
[5] = target: Alpha-1D adrenergic receptor (Homo sapiens) (UniProt P25100); experiment: Displacement of [3H] prazosin from recombinant human alpha1d receptor expressed in HEK293 cell membranes at 10 uM measured after 60 mins by scintillation counting method relative to control; summary of the method: as §1
[6] = target: Alpha-2A adrenergic receptor (Homo sapiens) (UniProt P08913); experiment: Displacement of [3H]rauwolscine from full length human recombinant alpha2a receptor expressed in CHOK1 cells at 10 uM after 60 mins by scintillation counting method relative to control; type: cell-based
Summary of the method: (§2)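 Single-concentration screen at 10 μM within a commercial lead-profiling panel of 68 GPCRs, ion channels and transporters. Activity read as percent inhibition of specific radioligand binding to each target.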

Homo sapiens = organism: Homo sapiens; experiment: Displacement of [3H] spiperone from recombinant human D4.2 receptor expressed in CHOK1 cell membranes at 10 uM after 120 mins by scintillation counting method relative to control; summary of the method: as §2
[7] = target: Endothelin-1 receptor (Homo sapiens) (UniProt P25101); experiment: Displacement of [125I] endothelin-1 from recombinant human ETA receptor expressed in CHOK1 cell membranes at 10 uM after 120 mins by scintillation counting method relative to control; summary of the method: as §1
[8] = target: Sodium-dependent noradrenaline transporter (Homo sapiens) (UniProt P23975); experiment: Displacement of [125I] RTI-55 from full length human recombinant NET expressed in MDCK cell membranes at 10 uM after 180 mins by scintillation counting method relative to control; summary of the method: as §1
Rattus norvegicus [9] = organism: Rattus norvegicus; experiment: Displacement of [3H]-flunitrazepam from Wistar rat brain central GABA-A receptor at 10 uM measured after 60 mins by scintillation counting method relative to control; summary of the method: as §2
[10] = target: T2, Glutamate NMDA receptor (Rattus norvegicus) (UniProt P35439+Q00959+Q00960+Q00961+Q62645+Q8VHN2+Q9R1M7); experiment: Displacement of [3H] CGP-39653 from NMDA in Wistar rat cerebral cortical membranes at 10 uM measured after 20 mins by scintillation counting method relative to control; summary of the method: as §1
[11] = target: T2, Glutamate NMDA receptor (Rattus norvegicus); experiment: Displacement of [3H]-MDL-105519 from glutamate NMDA receptor glycine binding site in Wistar rat cerebral cortical membrane at 10 uM after 30 mins by scintillation counting method relative to control; summary of the method: as §2
[12] = target: T2, Glutamate NMDA receptor (Rattus norvegicus); experiment: Displacement of [3H] TCP from glutamate NMDA receptor phencyclidine binding site in Wistar rat cerebral cortical membrane at 10 uM after 45 mins by scintillation counting method relative to control; summary of the method: as §1
[13] = target: Acetylcholine receptor subunit alpha (Homo sapiens) (UniProt P02708); experiment: Displacement of [125I] alpha-Bungarotoxin from alpha1 nAChR in human rhabdomyosarcoma cell membranes at 10 uM after 120 mins by scintillation counting method relative to control; summary of the method: as §1
[14] = target: 5-hydroxytryptamine receptor 3A (Homo sapiens) (UniProt P46098); experiment: Displacement of [3H] GR-65630 from full length human recombinant 5-HT3 receptor expressed in HEK293 cell membranes at 10 uM after 60 mins by scintillation counting method relative to control; summary of the method: as §1
hERG (KCNH2) = hERG (KCNH2) (Homo sapiens, UniProt Q12809); experiment: Displacement of [3H] astemizole from full length human recombinant ERG receptor expressed in HEK293 cell membranes at 10 uM after 60 mins by scintillation counting method relative to control; conditions: HEK293 cell membranes that express recombinant human ERG, probe [3H] astemizole
Rattus norvegicus [15] = organism: Rattus norvegicus; experiment: Displacement of [3H]batrachotoxinin from sodium channel site 2 in Wistar rat brain membranes at 10 uM after 60 mins by scintillation counting method relative to control; type: cell membranes; conditions: Membrane; summary of the method: as §2
[16] = target: Androgen receptor (Homo sapiens) (UniProt P10275); experiment: Displacement of [3H] methyltrienolone from androgen receptor in human LNCAP cells at 10 uM after 20 hrs by scintillation counting method relative to control; type: cell-based
[17] = target: Estrogen receptor (Homo sapiens) (UniProt P03372); experiment: Displacement of [3H] estradiol from full length human recombinant ERalpha receptor expressed in Sf9 insect cells at 10 uM after 120 mins by scintillation counting method relative to control
[18] = target: Sigma non-opioid intracellular receptor 1 (Homo sapiens) (UniProt Q99720); experiment: Displacement of [3H] haloperidol from sigma1 receptor in human Jurkat cells at 10 uM after 4 hrs by scintillation counting method relative to control; type: cell-based; summary of the method: as §1
Rattus norvegicus [19] = organism: Rattus norvegicus; experiment: Displacement of [3H] Idazoxan from imidazoline I2 receptor in Wistar rat brain membranes at 10 uM after 30 mins by scintillation counting method relative to control; type: cell membranes; conditions: Membrane; summary of the method: as §1
[20] = target: L-type calcium channel, dihydropyridine site (Rattus norvegicus, UniProt P22002+P27732+Q02485); experiment: Inhibition of rat L-type calcium channel dihydropyridine site at 10 uM relative to control; type: protein assay
Rattus norvegicus [21] = organism: Rattus norvegicus; experiment: Inhibition of rat N-type calcium channel at 10 uM relative to control; summary of the method: as §2
Rattus norvegicus [22] = experiment: Antipsychotic activity in rat assessed as inhibition of amphetamine-induced hyperlocomotion at 30 mg/kg, ip; type: functional, organism-based
Summary of the method: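 Rats given 30 mg/kg IP in 10% Tween 80/H2O, challenged with amphetamine 0.75 mg/kg s.c.; locomotor activity measured.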

[23] = target: Metabotropic glutamate receptor 2 (Rattus norvegicus, UniProt P31421); experiment: Negative allosteric modulation of rat mGlu2 receptor expressed in HEK cells assessed as decrease in glutamate-induced thallium flux incubated for 142 secs followed by glutamate addition measured after 120 secs by Fluo4-AM dye based fluorescence assay; type: functional, cell-based
[24] = target: T1, Metabotropic glutamate receptor 5; experiment: Negative allosteric modulation of rat mGlu5 receptor expressed in HEK cells assessed as decrease in glutamate-induced thallium flux incubated for 142 secs followed by glutamate addition measured after 120 secs by Fluo4-AM dye based fluorescence assay; type: functional, cell-based
[25] = target: Metabotropic glutamate receptor 6 (Homo sapiens, UniProt O15303); experiment: Negative allosteric modulation of human mGlu6 receptor expressed in HEK cells harboring GIRK channel assessed as decrease in glutamate-induced thallium flux incubated for 142 secs followed by glutamate addition measured after 120 secs by Fluo4-AM dye based fluorescence assay; type: functional, cell-based

T1 sequence (P31424 whole entry): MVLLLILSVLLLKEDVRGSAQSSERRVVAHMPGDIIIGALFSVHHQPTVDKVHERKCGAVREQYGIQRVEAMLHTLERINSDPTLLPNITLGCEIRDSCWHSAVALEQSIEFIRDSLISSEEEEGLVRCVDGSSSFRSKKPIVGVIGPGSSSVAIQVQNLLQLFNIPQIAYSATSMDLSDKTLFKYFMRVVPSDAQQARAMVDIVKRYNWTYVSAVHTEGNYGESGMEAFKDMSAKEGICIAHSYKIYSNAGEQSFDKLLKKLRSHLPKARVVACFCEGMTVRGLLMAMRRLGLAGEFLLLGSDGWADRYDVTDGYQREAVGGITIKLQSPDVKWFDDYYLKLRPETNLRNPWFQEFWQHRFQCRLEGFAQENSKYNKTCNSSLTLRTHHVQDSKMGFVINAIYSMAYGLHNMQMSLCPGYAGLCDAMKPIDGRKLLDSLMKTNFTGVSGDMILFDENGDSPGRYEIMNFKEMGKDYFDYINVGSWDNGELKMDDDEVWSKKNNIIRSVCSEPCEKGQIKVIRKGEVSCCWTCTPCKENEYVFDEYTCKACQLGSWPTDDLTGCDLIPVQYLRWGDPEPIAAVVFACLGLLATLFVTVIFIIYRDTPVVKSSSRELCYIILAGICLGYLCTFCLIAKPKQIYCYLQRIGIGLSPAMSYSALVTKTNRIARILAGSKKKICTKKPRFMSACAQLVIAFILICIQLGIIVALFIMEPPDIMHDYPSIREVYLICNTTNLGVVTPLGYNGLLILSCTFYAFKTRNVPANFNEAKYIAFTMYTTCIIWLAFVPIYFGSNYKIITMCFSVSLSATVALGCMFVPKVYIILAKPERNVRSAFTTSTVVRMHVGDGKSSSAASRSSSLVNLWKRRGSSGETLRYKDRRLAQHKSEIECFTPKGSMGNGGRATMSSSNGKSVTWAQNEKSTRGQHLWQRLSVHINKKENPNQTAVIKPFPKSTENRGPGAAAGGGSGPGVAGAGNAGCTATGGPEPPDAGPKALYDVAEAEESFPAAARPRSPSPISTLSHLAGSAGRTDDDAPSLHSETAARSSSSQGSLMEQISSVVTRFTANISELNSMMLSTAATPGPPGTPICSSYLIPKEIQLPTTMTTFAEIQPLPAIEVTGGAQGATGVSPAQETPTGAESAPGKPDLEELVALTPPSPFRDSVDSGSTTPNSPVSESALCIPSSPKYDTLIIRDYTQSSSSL
Sequence of Metabotropic glutamate receptor 2 (P31421 whole entry): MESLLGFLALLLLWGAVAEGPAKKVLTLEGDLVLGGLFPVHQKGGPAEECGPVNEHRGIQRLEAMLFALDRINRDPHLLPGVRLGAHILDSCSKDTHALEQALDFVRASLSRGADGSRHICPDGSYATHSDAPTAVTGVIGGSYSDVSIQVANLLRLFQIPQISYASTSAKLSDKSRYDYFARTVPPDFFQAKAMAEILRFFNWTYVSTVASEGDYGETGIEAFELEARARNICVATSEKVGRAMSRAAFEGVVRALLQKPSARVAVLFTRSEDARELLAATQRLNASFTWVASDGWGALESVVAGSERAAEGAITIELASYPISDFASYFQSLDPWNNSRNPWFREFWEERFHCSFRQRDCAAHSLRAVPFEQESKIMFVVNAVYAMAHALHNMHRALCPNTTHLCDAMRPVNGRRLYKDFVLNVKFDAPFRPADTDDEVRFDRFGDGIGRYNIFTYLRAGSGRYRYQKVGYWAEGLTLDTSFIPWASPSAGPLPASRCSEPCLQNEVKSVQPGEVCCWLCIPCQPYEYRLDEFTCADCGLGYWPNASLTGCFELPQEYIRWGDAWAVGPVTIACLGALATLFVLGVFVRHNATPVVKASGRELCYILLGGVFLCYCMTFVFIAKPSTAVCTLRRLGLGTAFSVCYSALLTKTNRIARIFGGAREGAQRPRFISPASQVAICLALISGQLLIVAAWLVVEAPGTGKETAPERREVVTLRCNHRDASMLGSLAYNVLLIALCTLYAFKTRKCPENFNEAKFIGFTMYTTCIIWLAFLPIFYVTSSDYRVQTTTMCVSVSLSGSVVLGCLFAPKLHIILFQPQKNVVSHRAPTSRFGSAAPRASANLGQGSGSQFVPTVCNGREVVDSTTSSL
Sequence of Adenosine receptor A3 (Homo sapiens) (P0DMS8 whole entry): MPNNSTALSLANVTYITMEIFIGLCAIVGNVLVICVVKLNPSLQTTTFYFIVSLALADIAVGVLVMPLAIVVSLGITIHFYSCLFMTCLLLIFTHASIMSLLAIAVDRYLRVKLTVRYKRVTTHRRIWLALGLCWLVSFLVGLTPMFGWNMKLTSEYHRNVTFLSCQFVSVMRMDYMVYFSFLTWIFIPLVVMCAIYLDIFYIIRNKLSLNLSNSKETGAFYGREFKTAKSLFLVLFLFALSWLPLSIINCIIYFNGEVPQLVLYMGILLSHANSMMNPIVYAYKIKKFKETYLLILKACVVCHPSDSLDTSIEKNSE
Sequence of Acetylcholine receptor subunit alpha (Homo sapiens) (P02708 whole entry): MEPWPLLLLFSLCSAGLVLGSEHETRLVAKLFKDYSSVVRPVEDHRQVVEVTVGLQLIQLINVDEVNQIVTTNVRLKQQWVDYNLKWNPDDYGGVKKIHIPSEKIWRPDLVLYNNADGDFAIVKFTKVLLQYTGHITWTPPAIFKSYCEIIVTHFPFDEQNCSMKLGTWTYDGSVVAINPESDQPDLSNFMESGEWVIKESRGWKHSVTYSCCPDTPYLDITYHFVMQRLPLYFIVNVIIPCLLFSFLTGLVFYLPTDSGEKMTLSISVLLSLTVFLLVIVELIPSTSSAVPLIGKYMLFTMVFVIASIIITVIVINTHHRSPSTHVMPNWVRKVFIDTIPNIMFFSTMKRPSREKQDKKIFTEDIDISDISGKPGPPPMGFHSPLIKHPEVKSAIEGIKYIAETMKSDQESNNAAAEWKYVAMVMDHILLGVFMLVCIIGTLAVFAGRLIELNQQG
Sequence of Alpha-1D adrenergic receptor (Homo sapiens) (P25100 whole entry): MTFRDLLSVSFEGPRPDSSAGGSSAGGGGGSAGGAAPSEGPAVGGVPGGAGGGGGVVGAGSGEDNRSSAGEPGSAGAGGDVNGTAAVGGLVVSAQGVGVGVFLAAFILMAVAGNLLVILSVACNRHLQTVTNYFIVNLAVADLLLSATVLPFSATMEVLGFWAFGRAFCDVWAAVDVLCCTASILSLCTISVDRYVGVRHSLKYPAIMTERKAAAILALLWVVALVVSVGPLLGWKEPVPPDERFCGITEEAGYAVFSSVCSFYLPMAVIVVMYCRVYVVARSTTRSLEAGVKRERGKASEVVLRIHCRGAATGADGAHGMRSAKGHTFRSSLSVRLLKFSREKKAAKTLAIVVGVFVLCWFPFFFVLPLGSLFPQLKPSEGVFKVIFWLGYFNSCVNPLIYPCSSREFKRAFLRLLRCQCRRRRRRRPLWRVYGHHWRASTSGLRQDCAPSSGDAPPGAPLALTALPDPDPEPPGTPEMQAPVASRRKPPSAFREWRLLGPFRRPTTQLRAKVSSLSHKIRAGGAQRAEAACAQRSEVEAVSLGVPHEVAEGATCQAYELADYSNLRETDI
Sequence of hERG (KCNH2) (Q12809 whole entry): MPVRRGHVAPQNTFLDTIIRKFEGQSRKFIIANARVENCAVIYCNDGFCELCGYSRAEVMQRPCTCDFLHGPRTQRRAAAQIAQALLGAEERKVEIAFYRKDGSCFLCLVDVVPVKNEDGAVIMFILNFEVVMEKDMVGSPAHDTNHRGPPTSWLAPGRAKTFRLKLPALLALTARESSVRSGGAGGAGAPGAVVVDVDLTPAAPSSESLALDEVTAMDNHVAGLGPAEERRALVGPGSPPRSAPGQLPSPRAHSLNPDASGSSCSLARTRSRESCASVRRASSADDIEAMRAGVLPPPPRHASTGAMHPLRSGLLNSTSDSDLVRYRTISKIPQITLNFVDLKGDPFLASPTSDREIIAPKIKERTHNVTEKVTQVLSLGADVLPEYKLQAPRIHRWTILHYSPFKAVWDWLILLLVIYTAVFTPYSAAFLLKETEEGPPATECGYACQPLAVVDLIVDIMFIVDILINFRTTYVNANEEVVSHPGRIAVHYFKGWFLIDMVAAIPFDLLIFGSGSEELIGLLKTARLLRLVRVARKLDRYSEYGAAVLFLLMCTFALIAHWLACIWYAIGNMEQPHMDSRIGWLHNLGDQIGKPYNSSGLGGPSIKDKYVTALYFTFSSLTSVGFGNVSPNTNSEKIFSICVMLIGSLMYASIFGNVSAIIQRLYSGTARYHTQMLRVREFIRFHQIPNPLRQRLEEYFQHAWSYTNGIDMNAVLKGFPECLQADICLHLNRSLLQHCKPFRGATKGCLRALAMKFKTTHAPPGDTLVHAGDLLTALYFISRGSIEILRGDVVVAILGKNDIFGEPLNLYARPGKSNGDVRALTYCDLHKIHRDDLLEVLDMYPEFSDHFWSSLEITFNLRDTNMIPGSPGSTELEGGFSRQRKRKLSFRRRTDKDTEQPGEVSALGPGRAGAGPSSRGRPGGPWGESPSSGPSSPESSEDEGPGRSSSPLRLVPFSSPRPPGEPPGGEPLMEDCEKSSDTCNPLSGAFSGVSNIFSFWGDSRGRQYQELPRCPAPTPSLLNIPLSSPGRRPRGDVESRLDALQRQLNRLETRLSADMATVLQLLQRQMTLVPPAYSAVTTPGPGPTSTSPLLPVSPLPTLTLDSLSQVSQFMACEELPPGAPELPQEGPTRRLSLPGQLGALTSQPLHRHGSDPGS
Sequence of Alpha-2A adrenergic receptor (Homo sapiens) (P08913 whole entry): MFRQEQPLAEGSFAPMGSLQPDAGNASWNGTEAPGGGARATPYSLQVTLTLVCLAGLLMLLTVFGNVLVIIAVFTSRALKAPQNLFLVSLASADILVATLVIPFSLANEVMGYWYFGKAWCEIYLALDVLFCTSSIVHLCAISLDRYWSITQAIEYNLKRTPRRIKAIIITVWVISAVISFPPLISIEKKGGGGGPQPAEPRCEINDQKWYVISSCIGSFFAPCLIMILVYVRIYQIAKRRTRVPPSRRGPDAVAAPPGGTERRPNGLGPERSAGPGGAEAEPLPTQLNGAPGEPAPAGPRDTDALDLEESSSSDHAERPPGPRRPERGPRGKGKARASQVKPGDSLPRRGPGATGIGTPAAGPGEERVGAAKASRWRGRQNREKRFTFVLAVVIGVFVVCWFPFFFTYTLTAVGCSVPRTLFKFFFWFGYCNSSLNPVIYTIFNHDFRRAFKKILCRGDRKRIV

## COc1ccc(-c2c(C)nn3c(C(F)(F)F)cc(C)nc23)c(F)c1F
[1]
  Kp at 1 h: 2.1
[2]
  EC50: > 10 µM
[3]
  inhibition: < 50%
[4]
  inhibition: < 50%
[5]
  inhibition: < 50%
[6]
  inhibition: < 50%
Homo sapiens
  inhibition: < 50%
[7]
  inhibition: < 50%
[8]
  inhibition: < 50%
Rattus norvegicus [9]
  inhibition: < 50%
[10]
  inhibition: < 50%
[11]
  inhibition: < 50%
[12]
  inhibition: < 50%
[13]
  inhibition: < 50%
[14]
  inhibition: < 50%
hERG (KCNH2)
  inhibition at 1 h, 10 µM: < 50%
Rattus norvegicus [15]
  inhibition: < 50%
[16]
  inhibition: < 50%
[17]
  inhibition: < 50%
[18]
  inhibition: < 50%
Rattus norvegicus [19]
  inhibition: < 50%
[20]
  inhibition at 10 µM: < 50%
Rattus norvegicus [21]
  inhibition: < 50%
Rattus norvegicus [22]
  inhibition: inactive
[23]
  IC50: > 10 µM
[24]
  IC50: > 10 µM
[25]
  IC50: > 10 µM

From ChEMBL document CHEMBL4138139, “Discovery of VU6005649, a CNS Penetrant mGlu7/8 Receptor PAM Derived from a Series of Pyrazolo[1,5-a]pyrimidines” (ACS Med Chem Lett, 2017)
